# Measured values: PubChem BioAssay AID2247 (Johns Hopkins Ion Channel Center, 2010)
# Out of some 300,000 compounds screened, about 1,200 (0.4%) were called active.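 The calls were made as follows: active = B-score over 3 SD under the library average, no early fluorescence shift, positive overall ratio signal; inactive = the rest.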 Shown is part of a subset that was picked to be rich in actives.
# Biological target: Short transient receptor potential channel 4 (Mus musculus) (UniProt Q9QUQ5)
# Experiment: inhibitors of mouse TRPC4 channel, primary screen, Fluo4 calcium, HEK293 TRPC4beta/mu-opioid cells (AID 2247)
# Conditions: DAMGO-evoked Fluo4 calcium flux, at 10 µM; stronger effect = lower value
# Outline: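 test system = HEK293 cells with stable TRPC4beta plus mu-opioid receptor expression | detection = Fluo4 Ca2+ flux fluorescence | read-out = integrated fluorescence ratio relative to baseline, converted to per-well B score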
# Chain of Short transient receptor potential channel 4 (Mus musculus) (Q9QUQ5 whole entry, looked up): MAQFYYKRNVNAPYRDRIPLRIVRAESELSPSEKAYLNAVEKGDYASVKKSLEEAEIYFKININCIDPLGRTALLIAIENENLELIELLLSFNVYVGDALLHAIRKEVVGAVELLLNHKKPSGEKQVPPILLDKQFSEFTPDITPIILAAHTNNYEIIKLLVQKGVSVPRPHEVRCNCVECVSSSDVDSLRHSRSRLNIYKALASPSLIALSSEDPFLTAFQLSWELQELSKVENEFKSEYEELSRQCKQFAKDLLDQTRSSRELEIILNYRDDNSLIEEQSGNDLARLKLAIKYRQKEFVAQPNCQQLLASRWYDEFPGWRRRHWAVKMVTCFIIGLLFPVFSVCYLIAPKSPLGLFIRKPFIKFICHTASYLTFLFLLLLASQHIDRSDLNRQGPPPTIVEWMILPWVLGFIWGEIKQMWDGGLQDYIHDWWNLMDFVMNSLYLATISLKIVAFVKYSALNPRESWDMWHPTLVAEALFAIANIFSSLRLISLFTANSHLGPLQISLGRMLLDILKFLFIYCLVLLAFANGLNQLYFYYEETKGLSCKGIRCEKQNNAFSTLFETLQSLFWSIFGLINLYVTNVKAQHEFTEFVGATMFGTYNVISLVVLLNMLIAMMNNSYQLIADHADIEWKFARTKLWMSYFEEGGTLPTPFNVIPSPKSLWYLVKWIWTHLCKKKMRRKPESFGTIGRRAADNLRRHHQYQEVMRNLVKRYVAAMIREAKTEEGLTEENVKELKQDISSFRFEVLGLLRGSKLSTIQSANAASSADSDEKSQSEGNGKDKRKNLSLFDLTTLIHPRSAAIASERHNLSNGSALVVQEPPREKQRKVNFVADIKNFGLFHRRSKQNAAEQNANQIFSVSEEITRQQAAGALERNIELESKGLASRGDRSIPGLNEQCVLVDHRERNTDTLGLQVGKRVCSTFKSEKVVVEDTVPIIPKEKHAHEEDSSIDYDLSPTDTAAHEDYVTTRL
row,SMILES,B-score
1,CCOc1ccc2nc(N3CCCN(C(=O)Nc4ccccc4C)CC3)c(C#N)cc2c1,inactive
2,COc1ccc(NC(=O)CCCC2CCCCC2)c(OC)c1,inactive
3,O=C(Nc1ccc(N2CCCCC2)cc1)c1cc(S(=O)(=O)N2CCOCC2)ccc1F,inactive
4,CCC(C)OC(=O)C(C)Oc1ccc(-c2ccccc2)cc1 (stereo unspecified),inactive
5,COc1ccc(Nc2cc(Sc3ccc(OC)cc3)ncn2)cc1,inactive
6,COc1ccc(C(=O)N/N=c2\oc3ccccc3cc2C(N)=O)cc1,inactive
7,Cc1cccc(C2C3=C(CCCC3=O)N=C3c4ccccc4C(=O)C32)c1 (stereo unspecified),inactive
8,O=[N+]([O-])c1ccccc1Nc1ccc(O)cc1,-6 (active)
9,CC(C)Oc1ccc(CCC(=O)NNC(=S)NCc2ccccc2)cc1,-6 (active)
10,COc1ccccc1C(=O)N(Cc1ccc(C)o1)C1CCS(=O)(=O)C1 (stereo unspecified),inactive
11,CCc1ccc(C(=O)COC(=O)c2ccco2)cc1,inactive
12,COc1ccc(CN(C)Cc2nc3cc(OC)c(OC)cc3c(=O)[nH]2)c(OC)c1,inactive
13,Cc1cc(C)c2cc(CN(Cc3nnnn3Cc3ccc(F)cc3)C3CCCC3)c(=O)[nH]c2c1,inactive
14,Cc1cccc2cc(CN(Cc3nnnn3Cc3ccccc3)C3CCCC3)c(=O)[nH]c12,-7 (active)
15,COc1ccc(OC)c(C(C)NC(=S)Nc2ccc(S(=O)(=O)Nc3ncccn3)cc2)c1 (stereo unspecified),inactive
16,CCC1(c2ccccc2)NC(=O)N(CC(=O)c2ccc3c(c2)OCO3)C1=O (stereo unspecified),inactive
17,CCn1c(COc2cccc(OC)c2)nnc1SCC(=O)N1CCOCC1,inactive
18,COc1ccc(CCN(C)CCN2C(=O)c3ccccc3C2=O)cc1OC,-8 (active)
19,NC1=NC[C@@H](Cc2ccc(O)cc2)N1CC1CCCCC1,inactive
20,CC(C)Sc1ncnc2c1cnn2-c1ccccc1,inactive
21,NC(=O)c1cc2ccccc2o/c1=N/NC(=O)c1cccc(F)c1,inactive

row,SMILES,B-score
1,CC1(C)S[C@@H]2[C@H](NC(=O)COc3ccccc3)C(=O)N2C1C(=O)OCc1ccccc1 (stereo partly specified),inactive
2,CN(CC(=O)Nc1cccc(F)c1)C(=O)C1=COCCO1,inactive
3,COc1ccc(NC(=O)CN(C)C(=O)c2cc(-c3ccc(C)o3)nc3ccccc23)cc1,inactive
4,COc1cc(CN2CCCC(C(=O)c3ccc(SC)cc3)C2)cc(Cl)c1O (stereo unspecified),inactive
5,Cc1cc(NC(=O)CN2C(=O)NC(C)(CCc3ccccc3)C2=O)no1 (stereo unspecified),inactive
6,CC(=O)Nc1ccc(NC(=O)COc2ccccc2C(=O)Nc2cccc(Cl)c2Cl)cc1,inactive
7,O=C(Cn1ncc2c3ccccc3n(Cc3ccccc3)c2c1=O)NCc1ccccn1,inactive
8,O=C(c1cc(C(=O)N2CCN(c3ccc(F)cc3)CC2)cc([N+](=O)[O-])c1)N1CCN(c2ccc(F)cc2)CC1,inactive
9,Nc1ccc(C(=O)N2CCN(S(=O)(=O)c3ccc(Cl)cc3)CC2)cc1[N+](=O)[O-],inactive
10,CC(c1ccccn1)N(C)C(=O)c1ccc2nc(Cc3cccc(Cl)c3)oc2c1 (stereo unspecified),inactive
11,Cc1ccc2nc(C)cc(N/N=C/c3ccc(F)cc3)c2c1,inactive
12,Cc1cc(CNC(=O)c2cccc([N+](=O)[O-])c2)c2ccccc2n1,inactive
13,O=C(O)CCn1cc(/C=C/C(=O)c2ccc(Cl)cc2)c(-c2cccc(Br)c2)n1,-6 (active)
14,O=C(CN1CCN(c2ccccc2F)CC1)c1ccc2c(c1)OCO2,inactive
15,CCCCC(c1nnnn1CS(=O)(=O)c1ccc(C)cc1)N1CCC(C(N)=O)CC1 (stereo unspecified),inactive
16,Cc1ccc(O)c(CNc2nc3ccccc3[nH]2)c1,-7 (active)
17,O=C(c1cccc(C(=O)N2CCN(c3ccc(F)cc3)CC2)c1)N1CCN(c2ccc(F)cc2)CC1,-8 (active)
18,CCc1ccc2oc(=O)cc(CN3CCCCC3C)c2c1 (stereo unspecified),inactive
19,CCC1CCCCN1S(=O)(=O)Cc1ccccc1Cl (stereo unspecified),inactive
20,Cc1ccc(S(=O)(=O)N2CCC(C)CC2)cc1C(=O)NCc1ccccn1,inactive
